The source of these data is article PMC12506886 (RSC Advances, 2025).

In general, IC50 refers to the concentration at which inhibition is half-maximal.

Like-named read-outs stand apart in the source and are kept apart here.

In assay [1] the test system is A549 (human lung cancer) cells. The assay can be described thus: MTT antiproliferative assay, A549 cells. Type of assay: cell-based. The settings on record: read-out: IC50 A549. The method, boiled down:
(§1)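 Cancer cells were grown in RPMI 1640 with 10% FBS and 1% penicillin–streptomycin at 37 °C in humidified CO2. They were harvested with trypsin/EDTA and seeded at 8 × 10^3 cells per well. Cells were exposed to a concentration series in triplicate, with untreated wells as controls, for 72 h. MTT was then added for 4 h at 37 °C and formazan dissolved in DMSO (10 min, 37 °C, dark). Absorbance was read at 490 nm. IC50 is mean ± SD of 3–4 independent experiments.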

Assay [2] concerns SW480 (human colon cancer) cells. The assay can be described thus: MTT antiproliferative assay, SW480 cells. The settings on record: read-out: IC50 SW480. The format is cell-based. The procedure, abridged: as §1
On the technique in general: Formazan colour is commonly taken as a measure of viable cells.

Assay [3] relates to MRC-5 (human fetal lung fibroblast cells). Kind of assay: MTT cytotoxicity assay, MRC-5 normal cells. Type of assay: cell-based. The settings on record: MRC5, 72 h, read-out: IC50 MRC-5. The method, boiled down: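 Human fetal lung fibroblasts were harvested with trypsin/EDTA and seeded at 8 × 10^3 cells per well. They were treated in triplicate with a concentration series for 72 h, with untreated wells as controls. MTT was added for 4 h at 37 °C and formazan dissolved in DMSO. Absorbance was read at 490 nm. IC50 is mean ± SD of three independent replicates.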

For assay [4], the system named is A549 cells. Kind of assay: Annexin V-FITC/PI apoptosis assay by flow cytometry. Type of assay: cell-based, human. The settings on record: A549, 16.1 μM. The method, boiled down:
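A549 cells (1 × 10^5) were pre-cultured for 16 h, then exposed to 16.1 μM test compound for 24 h and 48 h. Cells were washed with PBS and 1× binding buffer, then stained with Annexin V-FITC for 15 min. After a further wash, PI was added in binding buffer and apoptosis rates were read by flow cytometry. Values are mean ± SD of three independent experiments, compared with untreated controls by one-way ANOVA and Tukey's test.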
A general note: Flow cytometry measures light scatter and fluorescence of single cells or particles in a stream.

For assay [5], the system named is A549 cells. The assay can be described thus: Cell cycle analysis by PI staining and flow cytometry. Type of assay: cell-based, human. The settings on record: A549, 16.1 μM. The procedure, abridged:
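A549 cells (5 × 10^4) were pre-cultured for 16 h in high-glucose DMEM, then treated with 16.1 μM test compound for 24 h and 48 h. Cells were harvested with 0.25% trypsin, washed in PBS, and stained with propidium iodide plus 1 U RNase A. DNA content was measured by flow cytometry. Values are mean ± SD of three independent experiments, compared with control by one-way ANOVA and Tukey's test.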

The test system of assay [6] is A549 cells. The settings on record: read-out: IC50 (A549); cited from earlier work.
Where [7] appears, read: MTT, 72 h, mean ± SD of 3–4 independent replicates.

Take `N.N.[Cl][Pt][Cl]` [Cisplatin, reference compound]: the IC50 in assay [1] (setting [7]) turned out to be 7.4 ± 1.6 µM.
Take `COc1cc(-c2nc3ccccc3n2Cc2cn(CC(=O)Nc3ccc(C)cc3)nn2)cc(OC)c1OC` [Compound 9a, N-(p-Tolyl)-2-(4-((2-(3,4,5-trimethoxyphenyl)-1H-benzo[d]imidazol-1-yl)methyl)-1H-1,2,3-triazol-1-yl)acetamide]: the IC50 in assay [1] (Homo sapiens, A549, 72 h) was 67.4 ± 3.4 µM; in assay [2] (Homo sapiens, SW480, 72 h), 77.2 ± 3.2 µM.
For `COc1cc(-c2nc3ccccc3n2Cc2cn(CC(=O)Nc3ccccc3)nn2)cc(OC)c1OC` [Compound 9b, N-Phenyl-2-(4-((2-(3,4,5-trimethoxyphenyl)-1H-benzo[d]imidazol-1-yl)methyl)-1H-1,2,3-triazol-1-yl)acetamide], the IC50 is 114 ± 5 µM in assay [1] (Homo sapiens, A549, 72 h) and 158 ± 7.8 µM in assay [2] (Homo sapiens, SW480, 72 h).
In the case of `COc1cc(-c2nc3ccccc3n2Cc2cn(CC(=O)Nc3ccc(Br)cc3)nn2)cc(OC)c1OC` [Compound 9d, N-(4-Bromophenyl)-2-(4-((2-(3,4,5-trimethoxyphenyl)-1H-benzo[d]imidazol-1-yl)methyl)-1H-1,2,3-triazol-1-yl)acetamide], the IC50 in assay [1] (Homo sapiens, A549, 72 h) was greater than 200 µM; in assay [2] (Homo sapiens, SW480, 72 h) it was greater than 200 µM.
Consider `COc1cc(-c2nc3ccccc3n2Cc2cn(CC(=O)Nc3ccccc3Cl)nn2)cc(OC)c1OC` [Compound 9e, N-(2-Chlorophenyl)-2-(4-((2-(3,4,5-trimethoxyphenyl)-1H-benzo[d]imidazol-1-yl)methyl)-1H-1,2,3-triazol-1-yl)acetamide], for which the half-maximal inhibitory concentration (IC50) was found to be 22.2 ± 4 µM in assay [1] (Homo sapiens, A549, 72 h); 30.4 ± 3.6 µM in assay [2] (Homo sapiens, SW480, 72 h); 105 ± 7.1 µM in assay [3].
In the case of `COc1ccc(NC(=O)Cn2cc(Cn3c(-c4cc(OC)c(OC)c(OC)c4)nc4ccccc43)nn2)c(OC)c1` [Compound 9f, N-(2,4-Dimethoxyphenyl)-2-(4-((2-(3,4,5-trimethoxyphenyl)-1H-benzo[d]imidazol-1-yl)methyl)-1H-1,2,3-triazol-1-yl)acetamide], the IC50 in assay [1] (Homo sapiens, A549, 72 h) was 16.1 ± 1.1 µM; in assay [2] (Homo sapiens, SW480, 72 h), 19.7 ± 2.7 µM; in assay [3], 121 ± 6.7 µM. In addition, the “rate of early apoptosis (Q3)” value with A549 cells [4] (24 h) is 3.79%; in the assay on A549 cells [4] (48 h), 12.2%. Moreover, the “rate of late apoptosis (Q2)” value in the assay with A549 cells [4] (24 h) is reported as 1.63%; in the assay with A549 cells [4] (48 h), 4.01%. In addition, the “changes in the number of cells in the cell cycle phases compared to control” value in the assay with A549 cells [5] (24 h) was “not significant”. Moreover, the “number of cells in the G2/M phase” value in the assay on A549 cells [5] (48 h, non-significant decrease) worked out at 12.05%. In addition, the “number of cells in the S phase” value with A549 cells [5] (48 h, p < 0.001 vs control) is listed as 33.04%. The “number of cells in the G0/G1 phase” value with A549 cells [5] (48 h, p < 0.01 vs control) was determined as 54.91%.
Consider `COc1cc(-c2nc3ccccc3n2Cc2cn(CC(=O)Nc3ccc(Cl)cc3Cl)nn2)cc(OC)c1OC` [Compound 9g, N-(2,4-Dichlorophenyl)-2-(4-((2-(3,4,5-trimethoxyphenyl)-1H-benzo[d]imidazol-1-yl)methyl)-1H-1,2,3-triazol-1-yl)acetamide], for which the IC50 in assay [1] (Homo sapiens, A549, 72 h) is 31.5 ± 4.2 µM; in assay [2] (Homo sapiens, SW480, 72 h), 64.5 ± 3.3 µM.
For the molecule `COc1cc(-c2nc3ccccc3n2Cc2cn(CC(=O)Nc3ccccc3[N+](=O)[O-])nn2)cc(OC)c1OC` [Compound 9h, N-(2-Nitrophenyl)-2-(4-((2-(3,4,5-trimethoxyphenyl)-1H-benzo[d]imidazol-1-yl)methyl)-1H-1,2,3-triazol-1-yl)acetamide], the IC50 in assay [1] (Homo sapiens, A549, 72 h) was 32.5 ± 4.2 µM; in assay [2] (Homo sapiens, SW480, 72 h), 43.8 ± 2.5 µM.
For `COc1cc(-c2nc3ccccc3n2Cc2cn(CC(=O)Nc3ccc(C)cc3C)nn2)cc(OC)c1OC` [Compound 9i, N-(2,4-Dimethylphenyl)-2-(4-((2-(3,4,5-trimethoxyphenyl)-1H-benzo[d]imidazol-1-yl)methyl)-1H-1,2,3-triazol-1-yl)acetamide] the same measures were 29.3 ± 6.6 µM and 51.5 ± 4.6 µM.
Regarding `COc1ccc(NC(=O)Cn2cc(Cn3c(-c4cc(OC)c(OC)c(OC)c4)nc4ccccc43)nn2)cc1` [Compound 9j, N-(4-Methoxyphenyl)-2-(4-((2-(3,4,5-trimethoxyphenyl)-1H-benzo[d]imidazol-1-yl)methyl)-1H-1,2,3-triazol-1-yl)acetamide], the IC50 in assay [1] (Homo sapiens, A549, 72 h) is 57.6 ± 5.7 µM; in assay [2] (Homo sapiens, SW480, 72 h), 68.1 ± 2.2 µM.
With `COc1cc(-c2nc3ccccc3n2Cc2cn(CC(=O)Nc3cccc(C)c3C)nn2)cc(OC)c1OC` [Compound 9k, N-(2,3-Dimethylphenyl)-2-(4-((2-(3,4,5-trimethoxyphenyl)-1H-benzo[d]imidazol-1-yl)methyl)-1H-1,2,3-triazol-1-yl)acetamide], the IC50 came out at 37.9 ± 0.14 µM in assay [1] (Homo sapiens, A549, 72 h) and 53.5 ± 6.4 µM in assay [2] (Homo sapiens, SW480, 72 h).
Regarding `CCc1ccc(NC(=O)Cn2cc(Cn3c(-c4cc(OC)c(OC)c(OC)c4)nc4ccccc43)nn2)cc1` [Compound 9l, N-(4-Ethylphenyl)-2-(4-((2-(3,4,5-trimethoxyphenyl)-1H-benzo[d]imidazol-1-yl)methyl)-1H-1,2,3-triazol-1-yl)acetamide], the IC50 in assay [1] (Homo sapiens, A549, 72 h) was found to be 50.3 ± 6.7 µM; in assay [2] (Homo sapiens, SW480, 72 h), 65.3 ± 1 µM.
For the molecule `COc1cc(-c2nc3ccccc3n2Cc2cn(CC(=O)NCc3ccccc3)nn2)cc(OC)c1OC` [Compound 9m, N-Benzyl-2-(4-((2-(3,4,5-trimethoxyphenyl)-1H-benzo[d]imidazol-1-yl)methyl)-1H-1,2,3-triazol-1-yl)acetamide], the IC50 in assay [1] (Homo sapiens, A549, 72 h) was found to be 47.9 ± 2.7 µM; in assay [2] (Homo sapiens, SW480, 72 h) it was 72.3 ± 5.3 µM.
For the molecule `COc1cc(-c2nc3ccccc3n2Cc2cn(CC(=O)Nc3cccc(Cl)c3)nn2)cc(OC)c1OC` [Compound 9n, N-(3-Chlorophenyl)-2-(4-((2-(3,4,5-trimethoxyphenyl)-1H-benzo[d]imidazol-1-yl)methyl)-1H-1,2,3-triazol-1-yl)acetamide], the IC50 is 20.3 ± 2 µM in assay [1] (Homo sapiens, A549, 72 h); 34.3 ± 3.1 µM in assay [2] (Homo sapiens, SW480, 72 h); 124.2 ± 0.4 µM in assay [3].
On to `COc1cc(-c2nc3ccccc3n2Cc2cn(CC(=O)Nc3ccccc3F)nn2)cc(OC)c1OC` [Compound 9o, N-(2-Fluorophenyl)-2-(4-((2-(3,4,5-trimethoxyphenyl)-1H-benzo[d]imidazol-1-yl)methyl)-1H-1,2,3-triazol-1-yl)acetamide], for which the IC50 in assay [1] (Homo sapiens, A549, 72 h) is 48.9 ± 2.2 µM; in assay [2] (Homo sapiens, SW480, 72 h), 62.4 ± 3.7 µM.
With `COc1cc(-c2nc3ccc(C)cc3[nH]2)cc(OC)c1OC` [Compound I, 6-methyl-2-(3,4,5-trimethoxyphenyl)-1H-benzo[d]imidazole], the IC50 in the assay with A549 cells [6] is 39.4 µM.
As to `COc1cccc2c1C(=O)c1c(O)c3c(c(O)c1C2=O)C[C@@](O)(C(=O)CO)C[C@@H]3O[C@H]1C[C@H](N)[C@H](O)[C@H](C)O1` [Doxorubicin, reference compound], the IC50 in assay [1] (Homo sapiens, A549, 72 h) was determined as 0.46 ± 0.02 µM; in assay [2] (Homo sapiens, SW480, 72 h), 0.59 ± 0.07 µM; in assay [3] it was 0.39 ± 0.06 µM.
For “N-(2-Nitrophenyl)-2-(4-((2-(3,4,5-trimethoxyphenyl)-1H-benzo[d]imidazol-1-yl)methyl)-1H-1,2,3-triazol-1-yl)acetamide [Compound 9c]”, the IC50 in assay [1] (setting [7]) worked out at 23.5 ± 3.6 µM; in assay [2] (setting [7]), 22.5 ± 3.9 µM.
